# Compound activity: PubChem BioAssay, Sanford-Burnham Center for Chemical Genomics
# Hits are enriched below; roughly 1.5% of the tested compounds scored in any of these assays.
# CXCR6 inh: blocks human CXCR6 beta-arrestin recruitment; O00574; CHO-K1 PathHunter CXCR6 beta-arrestin, luminescence; inhibition, % at 20 µM; 360,000 tested, 0.36% active; AID 602244; in the data active = inhibition above about 34%, passing the limit was not always enough;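 note: antagonist mode with CXCL16 agonist at 10 nM final; 0% = 10 nM CXCL16 with DMSO and 100% = unstimulated wells without agonist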
# APJ ag: activates the human apelin receptor APJ; 330,000 tested, 0.11% active; activation, % at 20 µM; P35414; CHO-K1 APJ PathHunter beta-arrestin, luminescence; 0% DMSO wells, 100% apelin; AID 2520;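 active = activation more than six SD over the plate average, tested at 20 µM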;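 note: 0% = DMSO alone and 100% = apelin-13 at 10 nM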
#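 assay system = CHO-K1 APJ beta-arrestin complementation cell line | input = cell density 1000 per well | dosing = compound 20 µM once, DMSO 1% | timing = compound 90 min 25 °C, reagent 1 h | measured by = luminescence from split beta-galactosidase complementation, Galacton Star/Emerald II substrate | read-out basis = APJ agonist activity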
# EBI2 antag: antagonists of human EBI2 receptor; inhibition, % at 5 µM; P32249; AID 651636; 360,000 tested, 0.81% active; EBI2 beta-arrestin recruitment, luminescence, 7a,25-OHC stimulated; in the data active = inhibition above about 38%;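 note: enzyme fragment complementation signal reports receptor beta-arrestin coupling in cells; 0% = agonist plus DMSO wells and 100% = wells without agonist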
# APJ antagonist: APJ receptor antagonism; P35414; AID 2521; CHO-K1 APJ beta-arrestin complementation, luminescence; inhibition, % at 20 µM; 330,000 tested, 0.32% active;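 active = inhibition above about 40% at 20 µM, limit read from the data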;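 note: cells challenged with 10 nM apelin-13 agonist together with compound; plate controls were apelin-13 plus DMSO wells for no effect and DMSO wells lacking apelin-13 for full effect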
# CCR6 antag: antagonists of human CCR6 receptor. 340,000 tested, 0.49% active. inhibition, % at 20 µM. CHO-K1 CCR6 PathHunter beta-arrestin, luminescence, CCL20-stimulated. AID 493098. P51684;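 active = compounds whose inhibition of the agonist-driven luminescence signal at 20 µM reaches about 50%, limit read from the data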;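 note: cells stimulated with CCL20 at 14 nM final; plate controls were DMSO with CCL20 for no effect and DMSO without agonist for full effect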
# Target sequence (P51684 whole entry, looked up): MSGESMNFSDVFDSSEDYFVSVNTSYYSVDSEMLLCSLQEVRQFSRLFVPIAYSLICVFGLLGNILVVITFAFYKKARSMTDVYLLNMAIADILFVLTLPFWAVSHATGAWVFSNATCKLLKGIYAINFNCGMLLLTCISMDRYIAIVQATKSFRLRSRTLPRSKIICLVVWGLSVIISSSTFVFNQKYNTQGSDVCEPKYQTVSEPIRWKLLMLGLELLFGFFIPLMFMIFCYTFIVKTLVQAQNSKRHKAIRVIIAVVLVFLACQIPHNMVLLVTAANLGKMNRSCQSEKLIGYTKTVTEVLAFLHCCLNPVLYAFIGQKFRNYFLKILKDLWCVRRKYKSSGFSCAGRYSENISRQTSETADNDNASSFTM
# EBI2 conf: confirmation of human EBI2 receptor antagonists; AID 651997; shares compounds with EBI2 antag; EBI2 beta-arrestin luminescence, 7a,25-OHC antagonism; inhibition, % at 5 µM; 2,400 tested, 29% active;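 active = inhibition of at least 50%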
# EBI2 ag: counter-screen for EBI2 antagonists: EBI2 agonist activity; shares compounds with EBI2 antag; EBI2-expressing cells, agonist mode, luminescence, 60 min; 0% vehicle, 100% 7α,25-dihydroxycholesterol control; activation, % at 5 µM; 2,400 tested, under 10 active; AID 652000;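 active = activation of at least 50%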
# bGal cs: inhibits E. coli beta-galactosidase, counter-screen for EBI2 antagonists | purified beta-galactosidase, luminescent Galacton Star, 15 min | shares compounds with EBI2 antag | 2,400 tested, 1% active | AID 652176 | inhibition, % at 5 µM;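 active = replicate-average signal at least 3 plate SD below neutral wells, shown as high inhibition, flagging enzyme-inhibiting false positives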;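 note: 0% = DMSO wells with enzyme and 100% = wells lacking enzyme; higher means stronger loss of beta-gal luminescence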
# Numbers without * were called inactive; nt = not tested or not shown.
SMILES,CXCR6 inh,APJ ag,EBI2 antag,APJ antagonist,CCR6 antag,EBI2 conf,EBI2 ag,bGal cs
CCn1c(C)cs/c1=N\S(=O)(=O)c1ccccc1,-7.9,-2.1,1.2,5.0,-14.0,nt,nt,nt
CCOC(=O)C1CCN(C(=O)/C=C/c2ccc(OC)cc2)CC1,-3.1,-0.9,87.4*,-4.6,2.5,75.1*,0.4,-5.0
O=C(COc1ccccc1)NCC(=O)N/N=C/c1ccc(Br)cc1,-3.5,7.7,37.9*,-2.7,7.8,13.9,-1.1,-12.9
CC(C)(C)c1ccc(C(O)c2ncc(-c3cccc(F)c3)[nH]2)cc1 (configuration not stated),-4.3,nt,11.1,nt,nt,nt,nt,nt
Brc1ccc(Nc2nc(-c3cccnc3)cs2)cc1,5.0,-2.8,28.1,1.7,0.8,nt,nt,nt
COC(=O)c1ccc(CNC(=O)C2CCC(=O)N(CCN3CCOCC3)C2)cc1 (configuration not stated),-7.0,17.3,-4.1,8.3,0.2,nt,nt,nt
COc1ccc(-n2c(Cc3cccn3C)nnc2SCC(=O)Nc2ccccc2C)cc1,10.3,-3.0,55.2*,12.5,15.9,22.7,-1.1,-6.0
CCOC(=O)N1CCN(C(=O)COc2ccc(Br)cc2Cl)CC1,6.5,-0.5,61.9*,8.4,15.9,27.8,1.4,1.8
Cc1cccn2c(=O)c(C=O)c(N3CCSCC3)nc12,-1.1,3.8,1.5,-3.3,2.4,nt,nt,nt
Cc1ccc(OCc2nnc(SCC(=O)N3c4ccccc4Sc4ccc(Cl)cc43)o2)cc1,-16.8,1.9,34.7,-33.4,4.6,nt,nt,nt
Cc1ccccc1C(=O)Nc1ccc(C(=O)N/N=C/c2ccc(O)c(Br)c2)cc1,0.4,-1.5,5.6,-10.2,8.1,nt,nt,nt
Cc1ccc(OCC(=O)NN=C2C3CC4CC(C3)CC2C4)cc1,-5.0,-2.5,4.7,15.5,5.7,nt,nt,nt
C=C(C)CNC(=S)Nc1cccc(N)n1,-14.9,nt,9.6,nt,1.6,nt,nt,nt
Cc1ccc(N2CCN(c3ccc(C)cc3)C2c2ccncc2)cc1,3.3,2.4,51.4*,1.0,0.2,20.9,-0.8,-8.5
CC1=C(C(=O)N2CCCCCC2)CC(CC(=O)NC2CCCCC2)C(=O)N1CCC1=CCCCC1 (configuration not stated),6.2,nt,15.1,nt,nt,nt,nt,nt
CCOC(=O)C1=CCN(S(=O)(=O)c2ccccc2C)C1c1cccc(Br)c1 (configuration not stated),16.9,nt,66.5*,nt,nt,24.8,-0.8,-12.9
COc1ccc(C(=O)/C=C2\C(=O)Nc3ccc(Br)cc32)cc1,35.9,nt,77.9*,nt,21.5,70.1*,-0.5,-9.5
CCOC(=O)N1CCN(C(=O)COc2ccc(Cl)cc2)CC1,0.6,3.2,83.4*,12.2,1.9,55.2*,-0.8,-13.9
CC(NC(=O)/C=C/c1ccc(Br)cc1)c1ccc(Cl)cc1 (configuration not stated),-5.8,1.4,53.7*,-14.5,12.1,31.2,-0.3,-8.1
CCn1c(SCc2ccccc2Cl)nc2nc3c(cc2c1=O)CCCC3,19.6,nt,57.3*,nt,23.2,40.7,0.3,3.4
Cc1cc(C)c(S(=O)(=O)N2CCN(C(=O)c3ccc(-n4cncn4)c([N+](=O)[O-])c3)CC2)c(C)c1,-10.5,5.2,72.3*,-57.4,-2.6,34.6,-0.9,-7.5
Cc1ccc(CNC(=O)C2CCN(S(=O)(=O)c3cccs3)CC2)cc1,-0.6,-1.8,59.8*,-0.6,7.9,50.6*,0.0,-21.4
CCC(C)c1ccccc1NC(=O)COC(=O)c1ccc2[nH]c3c(c2c1)CCCC3 (configuration not stated),-32.2,-2.3,20.6,-9.6,11.5,nt,nt,nt
